# Results taken from ChEMBL document CHEMBL4138127, “Synthesis and evaluation of new pyridyl/pyrazinyl thiourea derivatives: Neuroprotection against amyloid-β-induced toxicity” (Eur J Med Chem, 2017).
# Tests used:
# ATP synthase = test: Inhibition of ATP synthase in mouse HT22 cells assessed as ATP production at 5 uM after 7 hrs by luciferase based assay relative to control; type: cell-based; set-up: scale not given: the % may be the effect or the level left; settings: read-out: Activity
# Summary of the method: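 HT-22 cells were seeded at 10,000 per well one day before, then given 5 µM compound for 7 h at 37 °C. After PBS washes, cells were lysed in 1% Triton X-100 in TBST. Protein was measured by BCA, and equal lysate amounts were assayed for ATP with a luciferase-based kit. Vehicle control was subtracted and percent inhibition was calculated relative to vehicle control ATP.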
# Mus musculus [1] = species on record: Mus musculus; test: Inhibition of amyloid beta (1 to 42)-induced mPTP opening in mouse HT22 cells assessed as reduction in mitochondrial membrane potential loss by measuring green to red fluorescence ratio at 5 uM preincubated for 10 mins followed by amyloid beta (1 to 42) addition measured every 1 hr for 3 hrs by JC1 staining based fluorescence assay relative to control; type: cell-based
# Summary of the method: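 HT-22 cells were seeded at 30,000 per well the day before and loaded with JC-1 (7.5 µM final) in phenol red-free Opti-MEM for 1 h 15 min at 37 °C, then PBS-washed. Compound solution (5 µM in Opti-MEM) was added for 10 min at 37 °C, followed by Aβ1-42 solution (5 µM). Red (ex/em 530/580) and green (485/530) fluorescence were read hourly for 3 h. Green/red ratio change was normalized to vehicle control as 100%.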
# Mus musculus [2] = species on record: Mus musculus; test: Inhibition of mPTP opening in mouse HT22 cells assessed as protection against amyloid beta (1 to 42)-induced toxicity by measuring cell viability at 5 uM preincubated for 10 mins followed by amyloid beta (1 to 42) addition measured after 24 hrs by MTT assay (reference value: 50 to 70%); type: cell-based
# Summary of the method: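 HT-22 cells were seeded at 5000 per well the day before. Compound was added as a 10 µM solution for 10 min at 37 °C, then an equal volume of 10 µM Aβ1-42 was added, and cells were incubated 24 h at 37 °C. The table footnote states 5 µM of each. Viability was read by MTT (2 h, acidic Triton/isopropanol solubilization, A570). Protection was scaled to vehicle + Aβ as 0% and vehicle alone as 100%.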
# [3] = Cytotoxicity against mouse HT22 cells assessed as cell viability at 5 uM after 24 hrs by MTT assay relative to control; type: cell-based, HT-22; settings: read-out: Activity
# Summary of the method: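 HT-22 mouse hippocampal cells were grown in DMEM with 10% FBS and penicillin/streptomycin at 37 °C under 5% CO2, seeded at 5000 per well and exposed to 5 µM compound for 24 h at 37 °C. MTT was added for 2 h, then formazan was dissolved in 10% Triton X-100/isopropanol/0.1 M HCl for 1 h at room temperature. A570 was read and vehicle control OD subtracted to give viability.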
smiles,measurement,setting,value
Cc1ccc(NC(=S)Nc2ncccc2OCc2cccc(Cl)c2)cc1,"activity at 7 h, 5 µM",ATP synthase,94.5%
same,Ratio,Mus musculus [1],26%
same,Activity,Mus musculus [2],22.8%
same,"viability at 24 h, 5 µM",[3],96.2%
Fc1cccc(COc2cccnc2NC(=S)Nc2cccc3ccccc23)c1,"activity at 7 h, 5 µM",ATP synthase,100%
same,Ratio,Mus musculus [1],16.7%
same,Activity,Mus musculus [2],48.2%
same,"viability at 24 h, 5 µM",[3],102%
CC(C)(C)NC(=S)Nc1ncccc1OCc1cccc(Cl)c1,Ratio,Mus musculus [1],112%
CCNC(=S)Nc1ncccc1OCc1ccccc1,Ratio,Mus musculus [1],66.8%
S=C(Nc1ncccc1OCc1ccccc1)Nc1cccc2ccccc12,"activity at 7 h, 5 µM",ATP synthase,65%
same,Ratio,Mus musculus [1],17.1%
CC(C)NC(=S)Nc1nccnc1OCc1cccc(F)c1,Ratio,Mus musculus [1],43.1%
CC(C)NC(=S)Nc1ncccc1OCc1ccccc1,Ratio,Mus musculus [1],45.2%
CC(C)(C)NC(=S)Nc1nccnc1OCc1cccc(F)c1,"activity at 7 h, 5 µM",ATP synthase,99.7%
same,Ratio,Mus musculus [1],28.1%
same,Activity,Mus musculus [2],13.2%
same,"viability at 24 h, 5 µM",[3],101%
Cc1ccc(NC(=S)Nc2nccnc2OCc2cccc(F)c2)cc1,"activity at 7 h, 5 µM",ATP synthase,102%
same,Ratio,Mus musculus [1],4.6%
same,Activity,Mus musculus [2],69.3%
same,"viability at 24 h, 5 µM",[3],96.4%
CC(C)NC(=S)Nc1ncccc1OCc1ccccc1Cl,"activity at 7 h, 5 µM",ATP synthase,93.7%
same,Ratio,Mus musculus [1],31.7%
same,Activity,Mus musculus [2],-6.7%
same,"viability at 24 h, 5 µM",[3],99.3%
S=C(Nc1cccc(Cl)c1)Nc1ncccc1OCc1cccc(Cl)c1,"activity at 7 h, 5 µM",ATP synthase,104%
same,Ratio,Mus musculus [1],38%
same,Activity,Mus musculus [2],51.8%
same,"viability at 24 h, 5 µM",[3],98.3%
Cc1ccc(NC(=S)Nc2ncccc2OCc2ccccc2Cl)cc1,"activity at 7 h, 5 µM",ATP synthase,102%
same,Ratio,Mus musculus [1],13%
same,Activity,Mus musculus [2],6.6%
same,"viability at 24 h, 5 µM",[3],93.5%
CC(C)NC(=S)Nc1nccnc1OCc1ccccc1Cl,Ratio,Mus musculus [1],56.3%
CC(C)(C)NC(=S)Nc1ncccc1OCc1ccccc1,Ratio,Mus musculus [1],91%
S=C(Nc1cccc(Cl)c1)Nc1ncccc1OCc1ccccc1,"activity at 7 h, 5 µM",ATP synthase,68%
same,Ratio,Mus musculus [1],25.3%
CCNC(=S)Nc1ncccc1OCc1ccccc1Cl,Ratio,Mus musculus [1],94.1%
S=C(Nc1cccc(Cl)c1)Nc1ncccc1OCc1ccccc1Cl,"activity at 7 h, 5 µM",ATP synthase,103%
same,Ratio,Mus musculus [1],14.2%
same,Activity,Mus musculus [2],22.7%
same,"viability at 24 h, 5 µM",[3],116%
S=C(NCc1ccccc1)Nc1ncccc1OCc1ccccc1,Ratio,Mus musculus [1],75.3%
CC(C)NC(=S)Nc1ncccc1OCc1cccc(F)c1,Ratio,Mus musculus [1],86%
S=C(Nc1ncccc1OCc1cccc(Cl)c1)Nc1cccc2ccccc12,"activity at 7 h, 5 µM",ATP synthase,107%
same,Ratio,Mus musculus [1],26%
same,Activity,Mus musculus [2],18.6%
same,"viability at 24 h, 5 µM",[3],123%
Cc1ccc(NC(=S)Nc2ncccc2OCc2ccccc2)cc1,"activity at 7 h, 5 µM",ATP synthase,66%
same,Ratio,Mus musculus [1],23.3%
CCNC(=S)Nc1ncccc1OCc1cccc(F)c1,Ratio,Mus musculus [1],88.7%
CC(C)(C)NC(=S)Nc1ncccc1OCc1cccc(F)c1,Ratio,Mus musculus [1],123%
S=C(Nc1cccc(Cl)c1)Nc1nccnc1OCc1ccccc1Cl,"activity at 7 h, 5 µM",ATP synthase,98%
same,Ratio,Mus musculus [1],30.8%
same,Activity,Mus musculus [2],29.6%
same,"viability at 24 h, 5 µM",[3],114%
S=C(Nc1ncccc1OCc1ccccc1Cl)Nc1cccc2ccccc12,"activity at 7 h, 5 µM",ATP synthase,100%
same,Ratio,Mus musculus [1],17.5%
same,Activity,Mus musculus [2],9.5%
same,"viability at 24 h, 5 µM",[3],89.3%
S=C(NCc1ccccc1)Nc1nccnc1OCc1ccccc1Cl,"activity at 7 h, 5 µM",ATP synthase,85.1%
same,Ratio,Mus musculus [1],5.3%
same,Activity,Mus musculus [2],3.8%
same,"viability at 24 h, 5 µM",[3],105%
NC(=O)CN1CCCC1=O [PIRACETAM],"activity at 7 h, 5 µM",ATP synthase,88%
same,Activity,Mus musculus [2],29%
